Test results reported in ChEMBL document CHEMBL2396518, “A facile synthesis, anti-inflammatory and analgesic activity of isoxazolyl-2,3-dihydrospiro[benzo[f]isoindole-1,3'-indoline]-2',4,9-triones” (2013).

How the values were obtained:
Assay type in all cases: functional
Rattus norvegicus [1] = experiment: Antiinflammatory activity in carrageenan-induced Wistar rat paw edema model assessed as paw volume at 100 mg/kg, po administered 30 mins prior to carrageenan challenge measured at 6 hrs by plethysmographic analysis (reference value: 0.96 +/- 0.03 ml)
Mus musculus [2] = experiment: Analgesic activity in Swiss albino mouse assessed as inhibition of acetic acid-induced writhing at 50 mg/kg, po administered 30 mins followed by acetic acid challenge measured for 20 mins relative to control
Outline: (§1)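 Mice were fasted 18 h with water ad libitum and split into 6 groups. Test agents were dosed orally at 50 mg/kg, with diclofenac 50 mg/kg as standard. After 30 min, 1.0% v/v acetic acid was given ip at 1 mL/100 g. Writhes were counted over 20 min. % inhibition = (mean control writhes − mean test writhes)/mean control writhes × 100. Results are mean ± S.E.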

Rattus norvegicus [3] = experiment: Antiinflammatory activity in carrageenan-induced Wistar rat paw edema model assessed as paw volume at 100 mg/kg, po administered 30 mins prior to carrageenan challenge measured at 2 hrs by plethysmographic analysis (reference value: 1.07 +/- 0.08 ml)
Rattus norvegicus [4] = experiment: Antiinflammatory activity in carrageenan-induced Wistar rat paw edema model assessed as paw volume at 100 mg/kg, po administered 30 mins prior to carrageenan challenge measured at 1 hr by plethysmographic analysis (reference value: 0.90 +/- 0.05 ml)
Rattus norvegicus [5] = experiment: Antiinflammatory activity in carrageenan-induced Wistar rat paw edema model assessed as paw volume at 100 mg/kg, po administered 30 mins prior to carrageenan challenge measured at 4 hrs by plethysmographic analysis (reference value: 1.2 +/- 0.05 ml)
Mus musculus [6] = experiment: Analgesic activity in Swiss albino mouse assessed as inhibition of acetic acid-induced writhing at 50 mg/kg administered 30 mins followed by acetic acid challenge measured for 20 mins relative to control; outline: as §1

| SMILES | Activity (Rattus norvegicus [1]) [mL] | inhibition in vivo at 50 mg/kg (Mus musculus [2]) [%] | Activity (Rattus norvegicus [3]) [mL] | Activity (Rattus norvegicus [4]) [mL] | Activity (Rattus norvegicus [5]) [mL] | inhibition in vivo at 50 mg/kg (Mus musculus [6]) [%] |
| --- | --- | --- | --- | --- | --- | --- |
| Cc1noc(/C=C/c2ccccc2)c1N1CC2=C(C(=O)c3ccccc3C2=O)C12C(=O)Nc1ccccc12 (stereo unspecified) | 0.6 | 22.4 | 0.84 | 0.75 | 0.75 | – |
| Cc1ccc(/C=C/c2onc(C)c2N2CC3=C(C(=O)c4ccccc4C3=O)C23C(=O)Nc2ccccc23)cc1 (stereo unspecified) | 0.54 | 26.3 | 0.8 | 0.7 | 0.69 | – |
| COc1ccc(/C=C/c2onc(C)c2N2CC3=C(C(=O)c4ccccc4C3=O)C23C(=O)Nc2ccccc23)cc1 (stereo unspecified) | 0.6 | 19.6 | 0.91 | 0.8 | 0.65 | – |
| Cc1noc(/C=C/c2ccc(Cl)cc2)c1N1CC2=C(C(=O)c3ccccc3C2=O)C12C(=O)Nc1ccccc12 (stereo unspecified) | 0.41 | 50.4 | 0.69 | 0.54 | 0.65 | – |
| Cc1noc(/C=C/c2ccc(Cl)cc2Cl)c1N1CC2=C(C(=O)c3ccccc3C2=O)C12C(=O)Nc1ccccc12 (stereo unspecified) | 0.32 | 44.8 | 0.71 | 0.57 | 0.54 | – |
| Cc1noc(/C=C/c2c(Cl)cccc2Cl)c1N1CC2=C(C(=O)c3ccccc3C2=O)C12C(=O)Nc1ccccc12 (stereo unspecified) | 0.4 | 48.3 | 0.7 | 0.54 | 0.67 | – |
| Cc1noc(/C=C/c2ccccc2O)c1N1CC2=C(C(=O)c3ccccc3C2=O)C12C(=O)Nc1ccccc12 (stereo unspecified) | 0.52 | 20.4 | 0.81 | 0.78 | 0.8 | – |
| Cc1noc(/C=C/c2ccccc2)c1N1CC2=C(C(=O)c3ccccc3C2=O)C12C(=O)Nc1ccc(Cl)cc12 (stereo unspecified) | 0.63 | 16.5 | 0.83 | 0.82 | 0.82 | – |
| COc1ccc2c(c1)C1(C(=O)N2)C2=C(CN1c1c(C)noc1/C=C/c1ccccc1)C(=O)c1ccccc1C2=O (stereo unspecified) | 0.6 | 18.4 | 0.91 | 0.73 | 0.81 | – |
| Cc1ccc2c(c1)C1(C(=O)N2)C2=C(CN1c1c(C)noc1/C=C/c1ccccc1)C(=O)c1ccccc1C2=O (stereo unspecified) | 0.55 | 19.5 | 0.89 | 0.77 | 0.83 | – |
| O=C(O)Cc1ccccc1Nc1c(Cl)cccc1Cl [DICLOFENAC] | – | – | – | – | – | 53.6 |
